Screening data: PubChem BioAssay, Broad Institute
Hits are enriched below; roughly 3.2% of the tested compounds scored in any of these assays.
MLL AF4-AF9 inh: inhibitors of AF4 peptide binding to AF9, primary screen, biochemical, AlphaScreen, biotin-AF4 peptide, FLAG-AF9, single point; Protein AF-9 (Homo sapiens), P42568; inhibition, % at 10 µM; actives 0.47% (n = 350,000);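 active = every replicate reaching a set inhibition limit, whatever the replicate mean, cut at about 25% in these data; inconclusive = mean inhibition reaches that limit but some replicates miss it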
Target sequence (P42568 whole entry, looked up): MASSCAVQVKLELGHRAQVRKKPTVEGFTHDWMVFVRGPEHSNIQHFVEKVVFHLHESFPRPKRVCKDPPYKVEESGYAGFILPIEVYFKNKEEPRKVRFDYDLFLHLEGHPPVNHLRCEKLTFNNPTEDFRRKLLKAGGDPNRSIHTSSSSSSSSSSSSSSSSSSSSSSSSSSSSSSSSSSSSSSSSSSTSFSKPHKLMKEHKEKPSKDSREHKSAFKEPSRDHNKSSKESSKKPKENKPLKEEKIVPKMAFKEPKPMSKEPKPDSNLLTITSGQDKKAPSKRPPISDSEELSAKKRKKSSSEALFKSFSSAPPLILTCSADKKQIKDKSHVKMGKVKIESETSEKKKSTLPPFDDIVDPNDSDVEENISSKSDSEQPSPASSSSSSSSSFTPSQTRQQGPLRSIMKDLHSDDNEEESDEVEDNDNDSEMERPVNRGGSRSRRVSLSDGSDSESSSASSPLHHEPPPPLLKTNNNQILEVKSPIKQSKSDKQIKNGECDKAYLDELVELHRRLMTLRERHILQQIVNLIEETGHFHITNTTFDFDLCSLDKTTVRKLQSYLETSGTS
S100A4 MyoIIA: inhibitors of S100A4-myosin IIA peptide binding, primary screen, biochemical, fluorescence polarization, TAMRA-MyoIIA peptide; Protein S100-A4 (Homo sapiens), P26447; inhibition, % at 10.7 µM; actives 0.14% (n = 360,000); AID 652163, 2013;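 active = mean inhibition of at least 70% across replicates, with every replicate also reaching that level; inconclusive = mean inhibition reaches 70% but some replicates fall short; inactive = mean inhibition below 70%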
Target sequence (P26447 whole entry, looked up): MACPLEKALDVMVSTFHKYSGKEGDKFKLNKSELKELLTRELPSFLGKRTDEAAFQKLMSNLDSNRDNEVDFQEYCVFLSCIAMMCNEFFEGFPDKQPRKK
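Test system: S100A4 monomer protein. Medium: HEPES buffer with Ca2+, pH 7.2. Reagent: fluorescent myosin IIA peptide, 5 nM. Compound dosing: single-point compound testing. Timing: 5 min between mix addition and reading. Benchmarks: DMSO neutral and TFP positive wells.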
PfHsp90 yeast 2: growth inhibition of PfHsp90-expressing yeast, primary screen, antimalarial PfHsp90 inhibitor project, S. cerevisiae, BacTiter-Glo luminescence, single point, set 2 | BacTiter-Glo ATP, 48 h; yeast lacking PDR1 and PDR3 efflux regulators | inhibition, % at 9.4 µM | actives 0.32% (n = 310,000) | AID 504621, 2011;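 active = every replicate shows inhibition above about 80%, whatever the replicate mean, limit read from the data; inconclusive = mean inhibition reaches the set limit but some replicate falls short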
Ecoli rRNA inh: reduced GFP signal of wild-type E. coli, primary screen, bacterial rRNA inhibitor project, GFP/RFP fluorescence, OD600, single point. E. coli WT GFP vs humanized-ribosome RFP mutants, 24 h; active compounds read low; DMSO median 0, no signal -100. GFP signal change (wild-type ribosome), % (concentration not given with the values). actives 1.6% (n = 350,000);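 active = significant combined selectivity score with lowered wild-type GFP, culture density cut under 30%, mutant RFP and density less affected; inactive = any of these conditions unmet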
DENV2 CPE rescue: inhibitors of DENV2 cytopathic effect, primary screen, cell-based, plate reader, single concentration; DENV2-infected cells, cytopathic effect rescue; CPE inhibition, % at 9.99 µM; actives 1.7% (n = 350,000); in the data active = CPE inhibition above about 20%, passing the limit was not always enough; inconclusive = no clear call, values can overlap the other calls; tested in BHK-21 cells
Cneo AK release: Cryptococcus neoformans cell lysis inducers, primary screen, AK release luminescence, single concentration | C. neoformans lysis, adenylate kinase release luminescence, 4 h; normalised: neutral wells 0, clomiphene wells 100 | lysis activity, % at 15 µM | actives 0.2% (n = 360,000);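 active = mean lysis activity across replicates of at least 80%, whatever share of replicates individually reach that level; inactive = mean lysis activity below 80%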
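Signal: Adenylate kinase release luminescence | Assay system: Log-phase Cryptococcus neoformans yeast cells | Input: Cells at 5 × 10^6 per mL | Buffer or medium: Fresh YPD growth medium | Compound: Single dose | Schedule: Static 4 h at 37 °C with compound, 1 h detection | Controls: Clomiphene | Read-out: Luminescence rise reflecting yeast cell lysis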
Numbers stand for hits; – = inactive; ? = inconclusive; · = not tested or not shown.

SMILES | MLL AF4-AF9 inh | S100A4 MyoIIA | PfHsp90 yeast 2 | Ecoli rRNA inh | DENV2 CPE rescue | Cneo AK release
O=S1c2ccccc2Oc2ccccc21 | – | – | – | – | – | ·
COc1ccc(Cl)cc1NC(=O)CN(C)S(=O)(=O)c1cccs1 | – | – | – | -32.5 | – | –
C[C@H](CO)N1C[C@H](C)[C@@H](CN(C)Cc2ccc(Cl)c(Cl)c2)OCc2ccccc2-c2c(n(C)c3ccccc23)C1=O | · | · | · | – | · | ·
COc1ccc(S(=O)(=O)Nc2ccc3c(c2)C(=O)N([C@H](C)CO)C[C@H](C)[C@@H](CN(C)CC2CC2)O3)cc1 | – | – | · | – | – | ·
COc1ccc(-c2ccc([C@H]3[C@@H](CO)N4CCCCN(CC5CCOCC5)C[C@H]34)cc2)cc1 | – | – | · | – | 33.1 | –
C[C@H](CO)N1C[C@H](C)[C@H](CN(C)C(=O)Nc2ccccc2)Oc2ccc(N(C)C)cc2CC1=O | – | – | · | – | 44.7 | –
Cc1ccc(S(=O)(=O)Nc2cccc3c2O[C@@H](CN(C)S(=O)(=O)c2cn(C)cn2)[C@@H](C)CN([C@@H](C)CO)C3=O)cc1 | – | · | · | – | · | –
Cc1cc(NC(c2cccnc2)c2ccc3cccnc3c2O)no1 (configuration not stated) | · | · | – | · | · | –
CO[C@@H]1CN(C)C(=O)c2ccc(NC(=O)Nc3ccccc3Cl)cc2OC[C@@H](C)N(S(=O)(=O)CC(F)(F)F)C[C@H]1C | – | – | · | – | – | –
CO[C@H]1CN(C)C(=O)c2cc(NC(=O)C3CCC3)ccc2OC[C@@H](C)N(Cc2ccncc2)C[C@@H]1C | – | · | · | – | 52.0 | –
N#Cc1ccc(C23OCCN2CCn2c3c3ccccc3[n+]2[O-])cc1 (configuration not stated) | 47.9 | – | – | – | – | –
C[C@@H]1CN([C@@H](C)CO)C(=O)CCCn2cc(nn2)CO[C@@H]1CN(C)S(=O)(=O)c1ccccc1 | – | – | · | – | – | –
Cc1nc2ncccn2c1-c1csc(Nc2ccccc2)n1 | – | – | – | – | – | ·
CCOC(=O)c1ccc(NC2=CC(=O)CC(c3ccco3)C2)cc1 (configuration not stated) | – | – | – | -22.4 | – | ·
Cc1ccc(-c2ccc(CN3C(C(C)C)C(=O)N(Cc4cn(Cc5ccco5)nn4)CCS3(=O)=O)cc2)cc1 (configuration not stated) | – | – | · | · | 28.0 | –
NNC(=O)CN1CCN(c2ncc(C(F)(F)F)cc2Cl)CC1 | – | – | – | – | – | ·
CO[C@@H]1CN(C)C(=O)c2cc(NC(=O)c3nc4ccccc4s3)ccc2OC[C@H](C)NC[C@H]1C | – | – | · | – | 24 | –
CC1(C)CCN2CCC(C)(C)c3c(O)ccc1c32 | 26 | – | – | – | – | –
C[C@@H]1CN([C@H](C)CO)C(=O)c2cc(NC(=O)Nc3cccc4ccccc34)ccc2O[C@@H](C)CCCCO[C@@H]1CN(C)C(=O)NC1CCCCC1 | – | – | · | – | – | –
CN(C)CCn1c(=O)n(Cc2ccccc2)c(=O)c2c3c(sc21)CCCCC3 | 26.0 | – | – | – | – | –
CCCC(=O)Nc1ccc2c(c1)OC[C@H](C)N(C(=O)c1ccccn1)C[C@@H](C)[C@H](OC)CN(C)C2=O | – | – | · | – | 22 | –
C[C@@H]1CN([C@H](C)CO)C(=O)c2cc(NC(=O)c3ccncc3)ccc2O[C@@H](C)CCCCO[C@H]1CN(C)C(=O)Nc1ccc(F)cc1 | – | – | · | – | 26 | –
CC(C)N(Cc1nc(-c2ccccc2)no1)C(=O)c1ccc2c(c1)OCO2 | – | – | · | -29.3 | · | –
CCCNC(=O)C[C@@H]1C[C@H]2c3cc(NC(=O)c4ccc5c(c4)OCO5)ccc3O[C@H]2[C@H](CO)O1 | · | · | · | – | – | –
COc1cc(-c2cnc3c(NC=O)cc(-c4ccc(C)cc4)cn23)cc(OC)c1OC | – | – | · | – | 95 | –
SMILES | MLL AF4-AF9 inh | S100A4 MyoIIA | PfHsp90 yeast 2 | Ecoli rRNA inh | DENV2 CPE rescue | Cneo AK release
CC(=O)N/C(=C\c1ccccc1)C(=O)OCC(=O)NC1CCCC1 | – | – | – | – | 21.3 | –
CNC(=O)C[C@H]1CC[C@@H]2[C@H](COC[C@@H](O)CN2C(=O)Nc2ccc3c(c2)OCO3)O1 | – | – | · | – | 102.3 | –
O=C(N/N=C/c1ccccn1)c1ccncc1 | – | – | – | – | – | –
O=C1CN(C(=O)c2ccc(Cl)c(S(=O)(=O)N3CCc4ccccc43)c2)c2ccccc2N1 | – | – | – | -35 | – | –
CCCCCn1c(CCNC(=O)c2cccs2)nc2ccccc21 | – | – | – | -30.1 | – | –
CCOc1ccc2nc(NC(=O)CSc3ccc(Cl)cc3)sc2c1 | · | · | – | · | · | ·
CCC(C)(C)n1nnnc1C(c1cccnc1)N1CCC(Cc2ccccc2)CC1 (configuration not stated) | – | – | 83.2 | -33.0 | – | ·
C[C@H]1CN([C@@H](C)CO)C(=O)c2cccc(NC(=O)C3CCOCC3)c2O[C@@H]1CN(C)C(=O)Nc1ccc(F)cc1 | – | – | · | – | – | –
O=C(COC(=O)C1CC(=O)N(Cc2ccco2)C1)Nc1ccc(F)cc1F (configuration not stated) | – | – | – | – | 74 | –
C[C@@H]1CN([C@@H](C)CO)C(=O)c2cc(NS(=O)(=O)c3ccc(Cl)cc3)ccc2O[C@H]1CN(C)Cc1ccccc1 | 25 | – | · | – | – | –
COc1ccc2c3c(n(C)c2c1)[C@@H](CO)N(C(=O)NC(C)C)CC31CCN(C(=O)NC(C)C)CC1 | – | – | · | – | – | ·
CCn1c(-c2c[nH]c3ccccc23)n[nH]c1=S | – | – | – | -20 | – | –
Cc1cccc(-c2ccc([C@H]3[C@H](CO)N4C(=O)CN(C(=O)c5cccnc5)C[C@@H]34)cc2)c1 | – | – | · | – | – | ·
Cc1onc(-c2ccccc2)c1C(=O)NC(=S)NNC(=O)c1ccccc1O | – | – | 101 | – | – | ·
O=C(O)C1OC(Oc2cc3oc(-c4ccccc4)cc(=O)c3c(O)c2O)C(O)C(O)C1O (configuration not stated) | – | – | – | – | ? | –
O=C(NC(=S)NCCc1ccccc1)c1ccccc1F | – | – | – | -31.3 | – | –
C=C(Br)Cn1cnc2ccccc21 | – | – | – | – | – | ·
C[C@@H]1CCCCO[C@H](CN(C)C(=O)Nc2ccccc2)[C@H](C)CN([C@H](C)CO)C(=O)c2cc(NC(=O)C3CCCCC3)ccc2O1 | · | · | · | – | · | ·
Cc1cccc(Nc2nc(-c3ccc(O)c(O)c3)cs2)n1 | 25.7 | – | – | – | – | –
